In PMC4827469 (ACS Central Science, 2015):
Like-named read-outs stand apart in the source and are kept apart here.

How the values were obtained:
[1] = metabolite identification/biotransformation, mouse liver microsomes; type: in vitro ADME; conditions: 1 mg/ml protein, 5 µM drug, 1 mM NADPH, 37 °C
[2] = metabolite identification/biotransformation, human liver microsomes; type: in vitro ADME
PANC-1 [3] = assay: in vitro cytotoxicity assay; type: cell-based; conditions: Homo sapiens, PANC-1, 48 h
MDA-MB-231 = conditions: read-out: IC50 reported in the lit.; natural product, MDA-MB-231 (CCRC-60425) ref 1; cited from earlier work
H441 [4] = assay: in vitro cytotoxicity assay; type: cell-based; conditions: Homo sapiens, NCI-H441, 72 h, read-out: IC50 (72 h)
In short: (§1)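 Cells grown in medium with 10% FBS and exposed to test compound for 72 h. Viability read by MTS or MTT stain, and IC50 derived from the readings.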

H441 [5] = conditions: read-out: IC50 reported in the lit.; H441, KMUH ref 2c; cited from earlier work
LNCaP = conditions: read-out: IC50 reported in the lit.; natural product, LNCaP (CCRC-60088) ref 1; cited from earlier work
PANC-1 [6] = conditions: read-out: IC50 reported in the lit.; PANC-1 (48 h), ATCC, SRB assay ref 2f; cited from earlier work
HepG2 [7] = assay: in vitro cytotoxicity assay; type: cell-based; conditions: Homo sapiens, HepG2, 72 h, read-out: IC50 (72 h)
In short: as §1

HepG2 [8] = conditions: HepG2, 5% FBS, 48 h incubation, SRB stain ref 2a; cited from earlier work
[9] = test system: A549 subcutaneous xenografts; conditions: NOD/SCID mice, 2 weeks of oral 30 and 60 mg/kg ref 18; cited from earlier work
[10] = test system: panel of human tumor cell lines; assay: panel of human tumor cell lines in vitro; type: cell-based
In short: as §1

Hep3B = conditions: 5% FBS, 48 h incubation, SRB stain ref 2a; cited from earlier work
H838 tumor cell line = H838 tumor cell line ref 23 (Ho et al., Biomed. Pharmacother. 2014); cited from earlier work
A549 [11] = conditions: read-out: IC50 reported in the lit.; A549 (12 h), KMUH ref 2c; cited from earlier work
AsPC-1 [12] = conditions: read-out: IC50 reported in the lit.; AsPC-1 (48 h), ATCC, SRB assay ref 2f; cited from earlier work
AsPC-1 [13] = assay: in vitro cytotoxicity assay; type: cell-based; conditions: Homo sapiens, ASPC1, 48 h
Hep 3B tumor model = conditions: initial tumor sizes 50–70 mm^3 ref 2a, 19; cited from earlier work
[14] = mouse pharmacokinetic study; type: in vivo; conditions: male, Balb/C, whole blood, 50 mg/kg
[15] = metabolite identification/biotransformation, rat liver microsomes; type: in vitro ADME
[16] = test system: Hep 3B HCC tumor xenografts; assay: in vivo antitumor activity, subcutaneous Hep3B HCC xenograft in NSG mice; parameters: species or system mouse; conditions: female NSG mice, 50 mg/kg ip daily for 14 days
In short: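 Hep 3B hepatocellular carcinoma xenograft in mice, dosed per schedule. Paclitaxel positive control given iv at 24 mg/kg qd×5. Tumor growth inhibition, body weight and signs of toxicity monitored. Error given as SE computed from the average deviation.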

A549 [17] = assay: in vitro cytotoxicity assay; type: cell-based, human

Structure (SMILES): COC1=C(OC)[C@H](O)[C@H](C/C=C(\C)CC/C=C(\C)CCC=C(C)C)[C@@H](C)C1=O [Compound 1, Antroquinonol A]
- biotransformation in liver microsomes [1]: rapidly converted to a major metabolite
- biotransformation in liver microsomes [2]: rapidly converted to a major metabolite
- IC50 (PANC-1 [3]): > 25 µM
- IC50 (MDA-MB-231): 2.6 ± 0.05 µM
- IC50 (H441 [4]): > 25 µM
- IC50 (H441 [5]): 25 µM
- IC50 (LNCaP): 6.1 ± 0.07 µM
- IC50 (PANC-1 [6]): 19 µM
- IC50 (HepG2 [7]): > 25 µM
- GI50 (HepG2 [8]): 0.22 µM
- antitumor effect reported [9]: tumor growth suppression
- fold less cytotoxic than reported for the natural product ([10]; cell lines of Table 1 except A549): 3–70 fold
- cytotoxicity in tumor cell line panel ([10]; panel of Table 1): only micromolar activity
- GI50 (Hep3B): > 30 µM
- IC50 (H838 tumor cell line): ~3 µM
- IC50 (A549 [11]): 25 µM
- IC50 (AsPC-1 [12]): 20 µM
- IC50 (AsPC-1 [13]): > 25 µM
- antitumor activity reported in the literature (Hep 3B tumor model): statistically significant antitumor activity
- AUC(0-t) ([14]; ip): 2.29 ± 0.142 µM·h
- Cmax ([14]; ip): 457 ± 45 nM
- Tmax ([14]; ip): 4 ± 3 h
- AUC(0-t) ([14]; po): 0.266 ± 0.088 µM·h
- Cmax ([14]; po): 79 ± 52 nM
- Tmax ([14]; po): 2 ± 1 h
- biotransformation in liver microsomes [15]: rapidly converted to a major metabolite
- tolerability [16]: generally well-tolerated with no overt signs of toxicity
- weight loss [16]: ~4%
- fold more potent than previously reported (A549 [17]; A549): ~4 fold
- IC50 (A549 [17]; Homo sapiens, A549, 12 h, A549 (12 h) (ATCC), 1 triplicate, 15 duplicate): 6.7 ± 2.5 µM
